Data on one molecule can be found in ChEMBL document CHEMBL2440017, “Discovery of a potent, selective, and orally bioavailable histamine H3 receptor antagonist SAR110068 for the treatment of sleep-wake disorders” (Bioorg Med Chem Lett, 2013).

As usually defined, the AUC is concentration integrated over time. High values mean high exposure, low ones low exposure.

The target in data set [1] is Histamine H3 receptor (Cavia porcellus) (UniProt Q9JI35). In words: Antagonist activity at histamine H3 receptor in guinea pig ileum assessed as inhibition of RAMH-induced inhibition of electrical field-stimulated contraction. It counts as tissue-based. Summed up: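 Isolated guinea pig ileum contracted by electrical field stimulation. Contractions inhibited with the H3 agonist RAMH; test compound examined for competitive antagonism of this RAMH effect.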
Sequence of Histamine H3 receptor (Cavia porcellus) (Q9JI35 whole entry): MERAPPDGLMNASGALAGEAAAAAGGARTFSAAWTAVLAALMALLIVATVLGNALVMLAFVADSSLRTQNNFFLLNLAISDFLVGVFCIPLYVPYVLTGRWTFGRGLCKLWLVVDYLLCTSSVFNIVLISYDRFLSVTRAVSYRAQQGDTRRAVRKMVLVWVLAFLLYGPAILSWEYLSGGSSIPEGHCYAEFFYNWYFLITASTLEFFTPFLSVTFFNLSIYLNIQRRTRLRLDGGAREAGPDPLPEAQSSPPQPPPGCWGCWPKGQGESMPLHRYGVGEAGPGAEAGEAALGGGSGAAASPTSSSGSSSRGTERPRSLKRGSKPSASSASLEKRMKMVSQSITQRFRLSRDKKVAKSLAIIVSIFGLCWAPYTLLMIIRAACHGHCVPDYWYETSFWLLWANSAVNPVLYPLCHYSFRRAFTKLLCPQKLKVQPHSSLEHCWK

A short description of data set [2]: Metabolic stability in guinea pig microsomes. It counts as ADME, Cavia porcellus, Microsome. The method, boiled down:
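Percentage biotransformation measured in vitro in liver microsomes of each species.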

A short description of data set [3]: AUC in OF1 mouse plasma at 10 mg/kg, po. It counts as ADME, organism-based. Also noted: dose 10 mg/kg, route oral. The method, boiled down: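 Oral gavage at 10 mg/kg to male OF1 mice (vehicle 5% DMSO/0.5% MC/0.2% Tween80, 1.0 mg/mL) or male Sprague-Dawley rats (vehicle 0.5% MC/0.2% Tween80, 1.0 mg/mL). Plasma and brain exposure and half-life determined.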
Data set [4] in a line: Biotransformation in human microsomes. It counts as ADME, Microsome. As to conditions: read-out: Activity. The method, boiled down:
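Percentage biotransformation measured in human liver microsomes in vitro.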

Calls of active or inactive are those of the source. The calls are words filed in the database; no cut-off is given here.

As to `Cc1cc(N2CC[C@H](N3CCC[C@@H]3C)C2)ccc1NC(=O)C1CCOCC1`, in data set [1], the inhibition entry is “Active”. The Stability result in data set [2] was “Stable”. In addition, the AUC in data set [3] is 3200 ng·h/mL. Further, the metabolised in data set [4] is under 5%.
